# Bioassay records from PubChem BioAssay.
# TRPC6 inhibitor: blocks the mouse TRPC6 cation channel; B-score at 10 µM; Q61143; 310,000 tested, 1.1% active; AID 2553; HEK293-TRPC6, membrane potential dye, ACh-evoked depolarization; active compounds read low;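 active means B-score under library mean minus 3 SD, initial fluorescence not abnormally high, positive integrated signal ratio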;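 further: B-score derived from integrated fluorescence ratio over the kinetic read; more negative B-score means stronger inhibition of depolarization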
# Target sequence (Q61143 whole entry, looked up): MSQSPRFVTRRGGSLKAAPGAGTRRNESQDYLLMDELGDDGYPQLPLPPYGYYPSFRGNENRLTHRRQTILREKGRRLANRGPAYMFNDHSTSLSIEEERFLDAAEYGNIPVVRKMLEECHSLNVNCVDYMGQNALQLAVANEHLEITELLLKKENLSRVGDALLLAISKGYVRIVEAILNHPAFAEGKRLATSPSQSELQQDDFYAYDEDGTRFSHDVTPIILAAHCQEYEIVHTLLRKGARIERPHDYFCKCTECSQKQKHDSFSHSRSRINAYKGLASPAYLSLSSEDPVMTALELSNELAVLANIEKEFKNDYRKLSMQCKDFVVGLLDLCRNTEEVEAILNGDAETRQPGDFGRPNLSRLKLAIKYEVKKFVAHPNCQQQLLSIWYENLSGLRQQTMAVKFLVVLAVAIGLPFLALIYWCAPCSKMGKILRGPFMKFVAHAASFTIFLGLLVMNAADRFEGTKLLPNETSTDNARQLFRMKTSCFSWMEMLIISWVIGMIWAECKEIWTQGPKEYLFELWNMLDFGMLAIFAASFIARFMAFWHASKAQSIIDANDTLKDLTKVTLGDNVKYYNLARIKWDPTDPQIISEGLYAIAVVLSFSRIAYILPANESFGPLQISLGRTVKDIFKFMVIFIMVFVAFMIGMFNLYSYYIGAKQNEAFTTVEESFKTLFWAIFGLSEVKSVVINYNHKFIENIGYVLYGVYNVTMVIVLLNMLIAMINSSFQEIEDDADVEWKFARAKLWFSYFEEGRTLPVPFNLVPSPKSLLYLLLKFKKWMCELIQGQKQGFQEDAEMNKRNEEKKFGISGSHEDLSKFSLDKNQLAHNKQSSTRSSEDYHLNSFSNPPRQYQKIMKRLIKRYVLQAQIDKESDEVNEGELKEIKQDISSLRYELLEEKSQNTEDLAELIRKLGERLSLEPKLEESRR
# TRPC4 agonist: opens the mouse TRPC4 cation channel; Q9QUQ5; B-score at 10 µM; AID 2237; 310,000 tested, 0.49% active; HEK293 TRPC4beta/mu-opioid, Fluo4 calcium fluorescence; active compounds read high;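 active means B-score above 5 SD of library B-scores, and initial fluorescence ratio not above library mean plus 5 SD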;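 further: positive B-score marks a calcium rise read as TRPC4 activation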
#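 Test system: HEK293 cells stably co-expressing mouse TRPC4beta and mu-opioid receptor | Schedule: Fluo4 dye loading 45 min at room temperature, 110 s recording | Measured by: Kinetic Fluo4 calcium fluorescence, 5 s baseline at 1 Hz | Evaluation: B score of integrated ratio | Controls: Buffer (low) and maximal DAMGO (high)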
# TRPC4 PAM: TRPC4 (mouse) allosteric potentiation. Q9QUQ5. HEK293 TRPC4beta/mu-opioid, DAMGO EC20, Fluo-4 Ca2+ flux; active compounds read high. B-score at 10 µM. 310,000 tested, 0.42% active;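 active means B-score of calcium response area above 5 SD of library B-scores, with initial fluorescence ratio within 5 SD of library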
# TRPC6 activator: activators of mouse TRPC6 channel; Q61143; HEK293-TRPC6 membrane potential dye fluorescence; active compounds read high; B-score at 10 µM; 310,000 tested, 0.13% active;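 active means B-score of the integrated fluorescence ratio above library mean plus 3 SD, and starting fluorescence ratio within library mean plus 5 SD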;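 further: higher score means more depolarization so channel activation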
# TRPC4 inh: TRPC4 (mouse) channel inhibition; AID 2247; B-score at 10 µM; HEK293 TRPC4beta/mu-opioid, DAMGO-evoked Fluo4 calcium flux; active compounds read low; 300,000 tested, 0.39% active; Q9QUQ5;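 active means B-score over 3 SD under the library average, no early fluorescence shift, positive overall ratio signal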
#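 Assay system: HEK293 cells with stable TRPC4beta plus mu-opioid receptor expression; Probe or stimulus: DAMGO in two steps, submaximal then maximal; Dosing: single-point compound dosing; Measured by: Fluo4 calcium-dye fluorescence, kinetic read; Read-out basis: B score from integrated Fluo4 fluorescence ratio.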
# TRPC4 spec 2: mouse TRPC4 off-target activity of TRPC6 inhibitors, second screen; shares compounds with TRPC6 inhibitor; HEK293 TRPC4/MOR, membrane potential dye fluorescence; channel activated by saturating DAMGO dose; inhibition, % at 10 µM; 920 tested, 42% active; AID 2776;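 active means compounds whose fluorescence signal differed from control wells by over 3 SD, either direction, in both duplicate plates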
# TRPC4 spec: tests whether TRPC6 inhibitors also affect mouse TRPC4; shares compounds with TRPC6 inhibitor; HEK293 TRPC4/mu-opioid, membrane potential fluorescence; activity change, negative = inhibition, % at 10 µM; 920 tested, 61% active; AID 2777;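 active means rise or fall in signal beyond 3 SD of buffer-only wells in both replicate plates, either sign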;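 further: integrated kinetic ratio of fluorescence range over baseline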
# HEK293 MPD ctr 2-1: second counter-screen for TRPC6 inhibitors: parental HEK293 cells; signal change vs control, % at 10 µM; parental HEK293 membrane potential dye fluorescence; maximal acetylcholine challenge after compound addition; 920 tested, 31% active; AID 2779; shares compounds with TRPC6 inhibitor;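 active means membrane potential signal moving either way by over 3 SD of the maximum-effect control, in both duplicate plates, meaning non-specific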
# HEK293 MPD ctr-1: parental HEK293 nonspecific activity of TRPC6 inhibitors. parental HEK293 membrane potential dye fluorescence. 920 tested, 60% active. membrane potential signal change, % at 10 µM. shares compounds with TRPC6 inhibitor;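 active means membrane potential signal shifting up or down by more than 3 SD of buffer-only wells, on both duplicate plates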
# HEK293 MPD ctr-2: counter-screen for TRPC6 modulators: effect in parental HEK293 cells. shares compounds with TRPC6 inhibitor. membrane potential dye fluorescence. membrane potential signal change, % at 10 µM. 2,400 tested, 51% active;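 active means membrane potential signal moves up or down beyond 5 SD from buffer-only wells, on both duplicate plates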
# HEK293 MPD ctr 2-2: second check of TRPC6 modulator effects in parental HEK293 cells | shares compounds with TRPC6 inhibitor | membrane potential dye fluorescence; after compound, maximal acetylcholine stimulation | inhibition, % at 10 µM | 2,400 tested, 14% active | AID 488926;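 active means membrane potential signal drops by more than 5 SD from the mean control signal, in both duplicate plates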
# TRPC4/MOR mod: selectivity of TRPC6 modulators against mouse TRPC4 | shares compounds with TRPC6 inhibitor | HEK293 TRPC4/mu-opioid, membrane potential fluorescence | percent change from control (negative = decrease, positive = increase), % at 10 µM | 2,400 tested, 69% active | AID 488927;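 active means membrane potential signal moved up or down beyond 5 SD of buffer control wells, in both duplicate plates, actives on both sides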
# TRPC4/MOR inh 2: second selectivity test of TRPC6 modulators against mouse TRPC4 | shares compounds with TRPC6 inhibitor | HEK293 TRPC4/mu-opioid, membrane potential dye fluorescence; stimulated with maximal-effect DAMGO | inhibition, % at 10 µM | 2,400 tested, 55% active;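 active means drop in membrane potential signal beyond 5 SD of the control wells in both duplicate plates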;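 further: TRPC4 counter screen for TRPC6 hits run under conditions tuned for TRPC6 not TRPC4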
# TRPC6 block conf: mouse TRPC6 inhibitor confirmation; HEK293-TRPC6, membrane potential dye, ACh-evoked depolarization; inhibition, % at 10 µM; 3,300 tested, 43% active; shares compounds with TRPC6 inhibitor;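 active means fluorescence ratio falls more than 5 SD below the full-stimulation control mean, in both duplicate runs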;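 further: integrated fluorescence ratio of peak minus minimum over baseline after agonist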
# TRPC6 act conf: mouse TRPC6 activator confirmation; shares compounds with TRPC6 inhibitor; HEK293-TRPC6 membrane potential dye fluorescence, FDSS; activation, % at 10 µM; 2,800 tested, 11% active; AID 488961;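 active means ratio signal rise beyond 5 SD above unstimulated control wells' mean, seen in both duplicate runs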
# A number is an active result; 0 = inactive; - = not tested or not shown. In the library only some 2.3% were active in any assay of this set; here they are far more common.
SMILES,TRPC6 inhibitor,TRPC4 agonist,TRPC4 PAM,TRPC6 activator,TRPC4 inh,HEK293 MPD ctr-2,HEK293 MPD ctr 2-2,TRPC4/MOR mod,TRPC4/MOR inh 2,TRPC6 block conf,TRPC6 act conf,others
CN(C)CCn1c(=N)n(CC(O)c2ccc(Cl)c(Cl)c2)c2ccccc21 (stereo not drawn),-5.3,0,0,0,0,0,0,58%,78%,0,0,
COc1ccc(CN(CC2CCC(C(=O)O)CC2)C(=S)Nc2cccc(C)c2)cc1 (stereo not drawn),0,0,0,0,0,-,-,-,-,-,-,
O=[n+]1cc(-c2ccc(Cl)cc2)n([O-])c2c1CCCCC2,0,0,0,0,0,-,-,-,-,-,-,
CCN(CCO)c1nc(NCc2ccccc2)c2cnn(C)c2n1,0,0,0,0,0,-,-,-,-,-,-,
O=c1c([N+](=O)[O-])c(NCCN2CCCCCC2)c2ccccc2n1-c1ccccc1,-6.3,0,0,0,0,0,0,-16%,80%,50%,0,
CCCCn1c(NCc2ccccc2O)nc2ccccc21,0,0,0,0,0,-,-,-,-,-,-,
Cc1cccc(NC(=O)CSCC(=O)N(C)CCOc2ccc(Cl)cc2)c1,0,0,0,0,0,-,-,-,-,-,-,
CC(=O)Nc1ccc(S(=O)(=O)Nc2nc3ccccc3nc2N2CCc3ccccc3C2)cc1,0,0,0,0,0,-,-,-,-,-,-,
Cc1ccc(OCC(COCc2ccccc2)NC(C)C)cc1 (stereo not drawn),-9.3,0,0,0,-6,-,-,-,-,101%,-,TRPC4 spec 2=42%;TRPC4 spec=38%;HEK293 MPD ctr 2-1=0;HEK293 MPD ctr-1=14%
COc1ccc(C)cc1Nc1nc(N)c2ccccc2n1,-10,0,0,0,0,-221%,112%,-52%,91%,100%,0,
Cc1c(C(O)CN2CCN(Cc3ccc4c(c3)OCO4)CC2)c2ccccc2n1C (stereo not drawn),-5.1,0,0,0,0,0,0,11%,88%,55%,0,
CCSc1nc2sc3c(c2c2nnc(SCC(=O)NCc4ccco4)n12)CCCC3,0,0,0,0,0,-,-,-,-,-,-,
Nc1cc2ccncc2c2ccccc12,-11,0,0,0,0,-380%,78%,-72%,86%,74%,0,
CCOC(=O)c1c(CNc2ccncc2)n(C)c2cc(Br)c(O)cc12,-8.3,0,0,0,0,-,-,-,-,60%,0,TRPC4 spec 2=70%;TRPC4 spec=-27%;HEK293 MPD ctr 2-1=-46%;HEK293 MPD ctr-1=-370%
COc1ccc(C(=O)NCC(c2ccc3c(c2)OCO3)N2CCN(c3ccc(OC)cc3)CC2)cc1 (stereo not drawn),0,0,0,0,0,-,-,-,-,-,-,
O=C(c1ccccc1Cl)N1CCN(Cc2ccc3c(c2)OCO3)CC1,0,0,0,12.7,0,0,0,0,0,0,32.5%,
N#Cc1cc(Sc2ccccn2)c([N+](=O)[O-])cc1C#N,-8.3,0,0,0,0,-,-,-,-,75%,0,TRPC4 spec 2=0;TRPC4 spec=-21%;HEK293 MPD ctr 2-1=-78%;HEK293 MPD ctr-1=-320%
CC1(C)CC(N=c2cc(-c3ccccc3)oc3ccc(Cl)cc23)CC(C)(C)N1,-9.6,0,0,0,0,-,-,-,-,69%,0,TRPC4 spec 2=42%;TRPC4 spec=-26%;HEK293 MPD ctr 2-1=-39%;HEK293 MPD ctr-1=-328%
C1CN(c2nc3nonc3nc2N2C[C@H]3CC[C@H]2C3)CCS1,0,0,0,0,0,-,-,-,-,-,-,
CCOC(=O)c1ccc(NC(=O)CCC2COc3ccccc3O2)cc1 (stereo not drawn),0,0,0,20.1,0,0,0,0,0,-,135.5%,
CC(C)c1cc(N=NC(N)=O)cc(C(C)C)c1O,0,0,0,0,0,-,-,-,-,-,-,
CCCC1Cc2[nH]c(=O)c(C#N)cc2CO1 (stereo not drawn),0,0,0,0,0,-,-,-,-,-,-,
CN1CCC(=C2c3ccccc3CC(=O)c3sccc32)CC1,0,0,0,0,0,-,-,-,-,-,-,
Cc1cc(NCCNC2=CC(=O)CCC2)nc2ccccc12,-5.5,0,0,0,0,-168%,0,-27%,31%,0,0,
COc1ccc(C(CNC(=O)C2CC2)N(C)C)cc1 (stereo not drawn),0,0,0,0,0,-,-,-,-,-,-,
SMILES,TRPC6 inhibitor,TRPC4 agonist,TRPC4 PAM,TRPC6 activator,TRPC4 inh,HEK293 MPD ctr-2,HEK293 MPD ctr 2-2,TRPC4/MOR mod,TRPC4/MOR inh 2,TRPC6 block conf,TRPC6 act conf,others
N#CC1=C(N)S[C@@H](C(=O)c2ccc(F)cc2)[C@@H]1c1cccs1,-6.52,0,0,0,0,0,0,0,0,0,0,
CN(C)CCCN(C(=O)c1cccs1)c1nc2cc3c(cc2s1)OCO3,-9.7,0,0,0,-8,0,0,-19%,64%,42%,0,
N#CC1(NC(=O)Cn2cc(C(F)(F)F)cc(Cl)c2=O)CCCCC1,0,0,0,0,0,-,-,-,-,-,-,
O=C(C1CCN(c2nnc(-n3cccc3)s2)CC1)N1CCN(Cc2ccc3c(c2)OCO3)CC1,0,0,0,0,0,-,-,-,-,-,-,
O=C(CSc1n[nH]c(-c2cccs2)n1)NCc1cccs1,-6.8,0,0,0,0,-,-,-,-,0,0,TRPC4 spec 2=0;TRPC4 spec=0;HEK293 MPD ctr 2-1=0;HEK293 MPD ctr-1=0
COc1ccc(OC)c(S(=O)(=O)CC(O)CS(=O)(=O)c2ccccc2)c1 (stereo not drawn),0,0,0,0,0,-,-,-,-,-,-,
CCN(CC)CCN(C(=O)C1=COCCO1)c1nc2c(OC)ccc(OC)c2s1,-5.4,0,0,0,0,-104%,0,-26%,69%,0,0,
N/C(=N\OC(=O)c1ccco1)c1cccc([N+](=O)[O-])c1,-5.3,0,0,0,0,0,0,0,0,0,0,
